Assay results: article PMC10840089 (RSC Advances, 2024)
Entries after “also recorded” stand apart in the source; their conditions may differ.

Key:
[1] = target: T1, α-amylase from porcine pancreas (Sus scrofa, UniProt P00690); test: α-amylase inhibition assay; assay type: biochemical
T1 sequence (P00690 16-511): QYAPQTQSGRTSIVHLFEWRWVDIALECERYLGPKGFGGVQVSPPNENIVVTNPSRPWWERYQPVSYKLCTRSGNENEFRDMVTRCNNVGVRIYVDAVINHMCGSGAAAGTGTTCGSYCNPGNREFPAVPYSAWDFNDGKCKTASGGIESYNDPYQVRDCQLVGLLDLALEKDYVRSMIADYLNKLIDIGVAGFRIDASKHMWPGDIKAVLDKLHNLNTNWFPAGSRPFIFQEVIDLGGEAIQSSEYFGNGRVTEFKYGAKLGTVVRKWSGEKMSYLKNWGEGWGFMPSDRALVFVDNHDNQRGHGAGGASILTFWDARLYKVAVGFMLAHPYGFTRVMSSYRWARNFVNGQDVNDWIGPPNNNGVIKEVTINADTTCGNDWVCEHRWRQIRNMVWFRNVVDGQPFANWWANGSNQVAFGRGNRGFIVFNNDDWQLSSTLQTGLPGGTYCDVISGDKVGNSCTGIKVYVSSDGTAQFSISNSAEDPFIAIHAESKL

[2] = target: T1, α-amylase from porcine pancreas; test: α-amylase inhibition kinetics; assay type: biochemical; details: for type (mechanism) of α-amylase inhibition: Lineweaver–Burk plot, starch 0.5 to 2.5%
Outline: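 Porcine pancreatic enzyme (1151 U mg−1 protein) diluted in 0.2 mol L−1 phosphate buffer, pH 6, preincubated with test compound (6.25–50 μM) 5 min at 25 °C. Soluble starch (0.5–2.5%) then added, 10 min at 25 °C. Reducing sugar measured with DNS (boiling water, 15 min) at 540 nm against a glucose standard curve. Inhibition type taken from Lineweaver–Burk plots, Vmax and KM by graph fitting.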

Structure (SMILES)	IC50 [1]	type (mechanism) of α-amylase inhibition [2]	Ki [2]
C=C1CC[C@@H]2C(C)(C)C(=O)CC[C@@]2(C)[C@@H]1COc1ccc2ccc(=O)oc2c1 [Compound 2, 7-(((1R,4aS,8aR)-5,5,8a-trimethyl-2-methylene-6-oxodecahydronaphthalen-1-yl)methoxy)-2H-chromen-2-one]	25 ± 0.99 µM		
C=C1CC[C@@H]2C(C)(C)C(=O)/C(=C/c3ccccc3)C[C@@]2(C)[C@@H]1COc1ccc2ccc(=O)oc2c1 [Compound 3a, 7-(((1R,4aS,8aR)-7-((E)-benzylidene)-5,5,8a-trimethyl-2-methylene-6-oxodecahydronaphthalen-1-yl)methoxy)-2H-chromen-2-one]	29 ± 0.65 µM		
C=C1CC[C@@H]2C(C)(C)C(=O)/C(=C/c3ccc4ccccc4c3)C[C@@]2(C)[C@@H]1COc1ccc2ccc(=O)oc2c1 [Compound 3b, 7-(((1R,4aS,8aR,E)-5,5,8a-trimethyl-2-methylene-7-(naphthalen-2-ylmethylene)-6-oxodecahydronaphthalen-1-yl)methoxy)-2H-chromen-2-one]	14.4 ± 0.3 µM		
C=C1CC[C@@H]2C(C)(C)C(=O)/C(=C/c3ccc(F)cc3)C[C@@]2(C)[C@@H]1COc1ccc2ccc(=O)oc2c1 [Compound 3c, 7-(((1R,4aS,8aR)-7-((E)-4-fluorobenzylidene)-5,5,8a-trimethyl-2-methylene-6-oxodecahydronaphthalen-1-yl)methoxy)-2H-chromen-2-one]	13.2 ± 0.73 µM		
C=C1CC[C@@H]2C(C)(C)C(=O)/C(=C/c3ccc(Cl)cc3)C[C@@]2(C)[C@@H]1COc1ccc2ccc(=O)oc2c1 [Compound 3d, 7-(((1R,4aS,8aR)-7-((E)-4-chlorobenzylidene)-5,5,8a-trimethyl-2-methylene-6-oxodecahydronaphthalen-1-yl)methoxy)-2H-chromen-2-one]	17.2 ± 0.5 µM		
C=C1CC[C@@H]2C(C)(C)C(=O)/C(=C/c3ccc(Br)cc3)C[C@@]2(C)[C@@H]1COc1ccc2ccc(=O)oc2c1 [Compound 3e, 7-(((1R,4aS,8aR)-7-((E)-4-bromobenzylidene)-5,5,8a-trimethyl-2-methylene-6-oxodecahydronaphthalen-1-yl)methoxy)-2H-chromen-2-one]	15.4 ± 0.29 µM		
C=C1CC[C@@H]2C(C)(C)C(=O)/C(=C/c3ccc(C)cc3)C[C@@]2(C)[C@@H]1COc1ccc2ccc(=O)oc2c1 [Compound 3f, 7-(((1R,4aS,8aR)-5,5,8a-trimethyl-7-((E)-4-methylbenzylidene)-2-methylene-6-oxodecahydronaphthalen-1-yl)methoxy)-2H-chromen-2-one]	22.3 ± 0.9 µM		
C=C1CC[C@@H]2C(C)(C)C(=O)/C(=C/c3ccc(C(C)(C)C)cc3)C[C@@]2(C)[C@@H]1COc1ccc2ccc(=O)oc2c1 [Compound 3g, 7-(((1R,4aS,8aR)-7-((E)-4-(tert-butyl)benzylidene)-5,5,8a-trimethyl-2-methylene-6-oxodecahydronaphthalen-1-yl)methoxy)-2H-chromen-2-one]	22.7 ± 0.86 µM		
C=C1CC[C@@H]2C(C)(C)C(=O)/C(=C/c3ccc(OC)cc3)C[C@@]2(C)[C@@H]1COc1ccc2ccc(=O)oc2c1 [Compound 3h, 7-(((1R,4aS,8aR)-7-((E)-4-methoxybenzylidene)-5,5,8a-trimethyl-2-methylene-6-oxodecahydronaphthalen-1-yl)methoxy)-2H-chromen-2-one]	13.5 ± 0.54 µM		
C=C1CC[C@@H]2C(C)(C)C(=O)/C(=C/c3ccccc3OC)C[C@@]2(C)[C@@H]1COc1ccc2ccc(=O)oc2c1 [Compound 3i, 7-(((1R,4aS,8aR)-7-((E)-2-methoxybenzylidene)-5,5,8a-trimethyl-2-methylene-6-oxodecahydronaphthalen-1-yl)methoxy)-2H-chromen-2-one]	14.5 ± 0.3 µM		
C=C1CC[C@@H]2C(C)(C)C(=O)/C(=C/c3ccc(OC)c(OC)c3)C[C@@]2(C)[C@@H]1COc1ccc2ccc(=O)oc2c1 [Compound 3j, 7-(((1R,4aS,8aR)-7-((E)-3,4-dimethoxybenzylidene)-5,5,8a-trimethyl-2-methylene-6-oxodecahydronaphthalen-1-yl)methoxy)-2H-chromen-2-one]	13 ± 0.96 µM	non-competitive inhibition	
C=C1CC[C@@H]2C(C)(C)C(=O)/C(=C/c3cccc(OC(F)(F)C(F)F)c3)C[C@@]2(C)[C@@H]1COc1ccc2ccc(=O)oc2c1 [Compound 3k, 7-(((1R,4aS,8aR)-5,5,8a-trimethyl-2-methylene-6-oxo-7-((E)-3-(1,1,2,2-tetrafluoroethoxy)benzylidene)decahydronaphthalen-1-yl)methoxy)-2H-chromen-2-one]	7.24 ± 0.36 µM	mixed competitive-non-competitive inhibitors	1.02 µM
C=C1CC[C@@H]2C(C)(C)C(=O)/C(=C/c3ccc(N(C)C)cc3)C[C@@]2(C)[C@@H]1COc1ccc2ccc(=O)oc2c1 [Compound 3l, 7-(((1R,4aS,8aR)-7-((E)-4-(dimethylamino)benzylidene)-5,5,8a-trimethyl-2-methylene-6-oxodecahydronaphthalen-1-yl)methoxy)-2H-chromen-2-one]	10.8 ± 0.6 µM	mixed competitive-non-competitive inhibitors	
C=C1CC[C@@H]2C(C)(C)C(=O)/C(=C/c3ccc(N4CCCC4)cc3)C[C@@]2(C)[C@@H]1COc1ccc2ccc(=O)oc2c1 [Compound 3m, 7-(((1R,4aS,8aR)-5,5,8a-trimethyl-2-methylene-6-oxo-7-((E)-4-(pyrrolidin-1-yl)benzylidene)decahydronaphthalen-1-yl)methoxy)-2H-chromen-2-one]	8.83 ± 0.22 µM	mixed non-competitive-uncompetitive inhibitor; also recorded: mixed non-competitive-uncompetitive inhibition	
